Test results from ChEMBL document CHEMBL4364303 (Eur J Med Chem, 2019).

Tested on: Mus musculus
Test: Antiinflammatory activity in DNFB-induced ICR mouse model of auricle edema assessed as inhibition of ear swelling at 0.5 mg/kg, ig administered once daily for 6 days followed by 1% DNFB solution applied on right ear measured after 24 hrs relative to untreated control
Format: functional
Conditions: po
In short: (§1)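 Male ICR mice, 18-22 g, randomized by weight, 6 per group. Dosed by intragastric route once daily for 6 days; saline given to normal and model groups. Right ear coated with 10 uL 1% DNFB (DNFB in acetone/olive oil); left ear received acetone/olive oil only. Mice killed 24 h later and both ears weighed. Swelling = right minus left ear weight; inhibition calculated versus model control.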

Q: Which inhibition in vivo at 0.5 mg/kg does the source give for `C[C@@H]1C[C@H]2[C@@H]3CCC4=CC(=O)C=C[C@]4(C)[C@@]3(F)[C@@H](O)C[C@]2(C)[C@@]1(O)C(=O)CO` [DEXAMETHASONE] here?
A: 46.8 to 63.8%

Biological target: T1, Prostaglandin G/H synthase 1 (Ovis aries, UniProt P05979)
T1 sequence (P05979 whole entry): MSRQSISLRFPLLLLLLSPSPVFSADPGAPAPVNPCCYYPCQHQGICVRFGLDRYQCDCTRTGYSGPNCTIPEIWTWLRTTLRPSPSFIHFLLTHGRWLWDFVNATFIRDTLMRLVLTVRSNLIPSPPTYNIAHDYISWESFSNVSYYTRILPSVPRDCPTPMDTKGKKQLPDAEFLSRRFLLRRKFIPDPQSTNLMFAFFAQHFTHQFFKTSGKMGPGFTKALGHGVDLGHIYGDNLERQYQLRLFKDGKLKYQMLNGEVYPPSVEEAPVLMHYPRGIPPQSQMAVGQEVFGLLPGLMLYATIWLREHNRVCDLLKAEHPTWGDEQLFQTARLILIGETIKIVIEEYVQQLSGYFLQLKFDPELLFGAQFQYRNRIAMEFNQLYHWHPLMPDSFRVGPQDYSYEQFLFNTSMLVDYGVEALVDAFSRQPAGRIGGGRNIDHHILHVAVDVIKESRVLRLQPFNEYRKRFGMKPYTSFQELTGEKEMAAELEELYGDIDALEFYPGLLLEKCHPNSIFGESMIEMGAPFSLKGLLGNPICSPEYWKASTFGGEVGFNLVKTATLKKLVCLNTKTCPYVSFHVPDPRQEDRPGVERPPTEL
Test: Inhibition of ovine COX-1 using arachidonic acid as substrate incubated for 5 mins by fluorescence-based assay
Conditions: not given
In short: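 COX-1 fluorometric inhibitor-screening kit. Assay buffer, COX-1 cofactor and arachidonic acid were combined with test compound and incubated 5 min at 37 °C. Inhibition derived from RFU relative to 100%-activity and blank controls. Run in triplicate; IC50 taken from concentration curves.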

Q: For `COc1ccc(CN2CCN(C(=O)c3cc4cc(Cl)ccc4n3Cc3ccc(F)cc3)CC2)cc1`, which IC50 is on record?
A: 195 nM

Q: For `Cc1nc(C)c(CN2CCN(C(=O)c3cc4cc(Cl)ccc4n3Cc3ccc(Cl)cc3)CC2)nc1C`, which IC50 is on record?
A: 312 nM

Q: For `COc1ccc2[nH]cc(CCNC(=O)c3cc4cc(Cl)ccc4n3Cc3ccc(F)cc3)c2c1`, which IC50 is on record?
A: 407 nM

Q: For `O=C(c1cc2cc(Cl)ccc2n1Cc1ccc(Cl)cc1)N1CCN(Cc2ccc(Cl)cc2)CC1`, which IC50 is on record?
A: 361 nM

Tested on: not listed separately
Test: Inhibition of soyabean 15-LOX preincubated for 5 mins followed by susbtrate addition measured after 10 mins by colorimetric method
Set-up: species or system Glycine max
Conditions: not given
In short: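 Soybean lipoxygenase assessed with a commercial lipoxygenase assay kit, following the kit instructions. IC50 values determined.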

Q: With `COc1ccc(CN2CCN(C(=O)c3cc4cc(Cl)ccc4n3Cc3ccc(F)cc3)CC2)cc1` as the molecule, how does the IC50 read?
A: 83.5 nM

Q: For `Cc1nc(C)c(CN2CCN(C(=O)c3cc4cc(Cl)ccc4n3Cc3ccc(Cl)cc3)CC2)nc1C`, which IC50 is on record?
A: 339 nM

Q: For `COc1ccc2[nH]cc(CCNC(=O)c3cc4cc(Cl)ccc4n3Cc3ccc(F)cc3)c2c1`, which IC50 is on record?
A: 66.1 nM

Q: With `O=C(c1cc2cc(Cl)ccc2n1Cc1ccc(Cl)cc1)N1CCN(Cc2ccc(Cl)cc2)CC1` as the molecule, how does the IC50 read?
A: 210 nM

Q: Which IC50 does the source give for `CC(c1cc2ccccc2s1)N(O)C(N)=O` (configuration not stated) [ZILEUTON] here?
A: 38.9 nM

Tested on: Mus musculus
Test: Antiinflammatory activity in DNFB-induced ICR mouse model of auricle edema assessed as inhibition of ear swelling at 5 mg/kg, ig administered once daily for 6 days followed by 1% DNFB solution applied on right ear measured after 24 hrs relative to untreated control
Format: functional
Conditions: po
In short: as §1

Q: With `O=C(c1cc2cc(Cl)ccc2n1Cc1ccc(F)cc1)N1CCN(Cc2ccccc2)CC1` as the molecule, how does the inhibition in vivo at 5 mg/kg read?
A: 24%

Q: With `COc1ccc(CN2CCN(C(=O)c3cc4cc(Cl)ccc4n3Cc3ccc(F)cc3)CC2)cc1` as the molecule, how does the inhibition in vivo at 5 mg/kg read?
A: 43.1%

Q: For `Cc1nc(C)c(CN2CCN(C(=O)c3cc4cc(Cl)ccc4n3Cc3ccc(Cl)cc3)CC2)nc1C`, which inhibition in vivo at 5 mg/kg is on record?
A: 64.9%

Q: For `Cc1cncc(CN2CCN(C(=O)c3cc4cc(Cl)ccc4n3Cc3ccc(F)cc3)CC2)c1`, which inhibition in vivo at 5 mg/kg is on record?
A: 25.4%

Q: With `N#Cc1ccc(CN2CCN(C(=O)c3cc4cc(Cl)ccc4n3Cc3ccc(F)cc3)CC2)cc1` as the molecule, how does the inhibition in vivo at 5 mg/kg read?
A: 35.4%

Q: For `Cc1nc(C)c(CN2CCN(C(=O)c3cc4cc(Cl)ccc4n3Cc3ccc(F)cc3)CC2)nc1C`, which inhibition in vivo at 5 mg/kg is on record?
A: 48.3%

Q: For `CN1CCN(C(=O)c2cc3cc(Cl)ccc3n2Cc2ccc(F)cc2)CC1`, which inhibition in vivo at 5 mg/kg is on record?
A: 36.7%

Q: For `COc1ccc2[nH]cc(CCNC(=O)c3cc4cc(Cl)ccc4n3Cc3ccc(F)cc3)c2c1`, which inhibition in vivo at 5 mg/kg is on record?
A: 50%

Q: With `O=C(c1cc2cc(Cl)ccc2n1Cc1ccc(Cl)cc1)N1CCN(Cc2ccc(F)cc2)CC1` as the molecule, how does the inhibition in vivo at 5 mg/kg read?
A: 29.1%

Q: With `Cc1cncc(CN2CCN(C(=O)c3cc4cc(Cl)ccc4n3Cc3ccc(Cl)cc3)CC2)c1` as the molecule, how does the inhibition in vivo at 5 mg/kg read?
A: 29.8%

Q: With `O=C(c1cc2cc(Cl)ccc2n1Cc1ccc(F)cc1)N1CCN(Cc2ccc3c(c2)OCO3)CC1` as the molecule, how does the inhibition in vivo at 5 mg/kg read?
A: 34.2%

Q: For `O=C(c1cc2cc(Cl)ccc2n1Cc1ccc(Cl)cc1)N1CCN(Cc2ccc3c(c2)OCO3)CC1`, which inhibition in vivo at 5 mg/kg is on record?
A: 32.9%

Q: With `Cc1nc(C)c(CNC2CCN(C(=O)c3cc4cc(Cl)ccc4n3Cc3ccc(F)cc3)C2)nc1C` (configuration not stated) as the molecule, how does the inhibition in vivo at 5 mg/kg read?
A: 49.4%

Q: With `O=C(c1cc2cc(Cl)ccc2n1Cc1ccc(Cl)cc1)N1CCN(Cc2ccc(C(F)(F)F)cc2)CC1` as the molecule, how does the inhibition in vivo at 5 mg/kg read?
A: 30.4%

Q: With `Cc1ccc(CN2CCN(C(=O)c3cc4cc(Cl)ccc4n3Cc3ccc(Cl)cc3)CC2)cc1` as the molecule, how does the inhibition in vivo at 5 mg/kg read?
A: 39.2%

Q: With `COc1ccc2[nH]cc(CCNC(=O)c3cc4cc(Cl)ccc4n3Cc3ccc(Cl)cc3)c2c1` as the molecule, how does the inhibition in vivo at 5 mg/kg read?
A: 44.3%

Q: With `O=C(c1cc2cc(Cl)ccc2n1Cc1ccc(F)cc1)N1CCN(Cc2ccc(C(F)(F)F)cc2)CC1` as the molecule, how does the inhibition in vivo at 5 mg/kg read?
A: 27.8%

Q: For `Cc1nc(C)c(CNC2CCN(C(=O)c3cc4cc(Cl)ccc4n3Cc3ccc(Cl)cc3)C2)nc1C` (configuration not stated), which inhibition in vivo at 5 mg/kg is on record?
A: 42.5%

Q: Which inhibition in vivo at 5 mg/kg does the source give for `O=C(c1cc2cc(Cl)ccc2n1Cc1ccc(Cl)cc1)N1CCN(Cc2ccc(Cl)cc2)CC1` here?
A: 40.5%

Q: With `Cc1ccc(CN2CCN(C(=O)c3cc4cc(Cl)ccc4n3Cc3ccc(F)cc3)CC2)cc1` as the molecule, how does the inhibition in vivo at 5 mg/kg read?
A: 32.9%

Tested on: RAW264.7
Test: Cytotoxicity against mouse RAW264.7 cells assessed as cell viability up to 50 uM after 24 hrs by MTT assay
Format: cell-based
Conditions: raw264.7, 24 h
In short: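 RAW264.7 cells (ATCC), about 1.0×10^5 cells/ml, were held 2 h in serum-free medium at 37°C, 5% CO2. The supernatant was replaced with RPMI 1640 containing compound at 0, 5, 10, 20, 30, 40 or 50 μM for 24 h. MTT (5 mg/mL stock) was added for the final 4 h. Formazan was dissolved in DMSO and OD570 read. Survival was compared with blank.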

Q: Which Activity does the source give for `COc1ccc(CN2CCN(C(=O)c3cc4cc(Cl)ccc4n3Cc3ccc(F)cc3)CC2)cc1` here?
A: Non-Toxic

Q: With `COc1ccc2[nH]cc(CCNC(=O)c3cc4cc(Cl)ccc4n3Cc3ccc(F)cc3)c2c1` as the molecule, how does the Activity read?
A: Non-Toxic
